We go through 20 molecules from PubChem BioAssay.

Active and inactive are the calls of the source. Unless noted, no stated cut-off is given here; in the data, active means inhibition above about 31%; inactive means the rest.

Assay [1] is described as follows: HUVEC growth inhibition – cell-based, human, primary screen (AID 575;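 active means viability at or below 30% in both replicate assays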;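 further: 100% = median of untreated cell wells with 0.1% DMSO on each plate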). The settings on record: HUVEC proliferation, CellTiter-Glo luminescence, 72 h; at 10 µM; stronger effect = lower value. The method, boiled down:
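Assay system: primary human umbilical vein endothelial cells / Buffer or medium: endothelial basal medium with 2% FBS plus growth supplements / Compound dosing: one dose, 10 µM final, 0.1% DMSO / Timing: 72 h treatment at 37 °C / Signal: CTG luminescence / Benchmarks: 32 DMSO-only cell-control wells (high), 32 MePR drug-control wells (low) per plate / Plate: collagen-coated 384-well format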
(In ATP-based viability assays light output follows the ATP content of the culture.)

Assay [2] is described as follows: H69AR cell proliferation blockers – human, duplicate replicates, primary screen (AID 580;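 active means viability at or under a set limit in both replicates, limit being median viability minus 3 SD, cut at about 48% in these data, passing the limit was not always enough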;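 further: 100% = mean luminescence of untreated wells and 0% = no signal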). The settings on record: H69AR lung tumor cells viability, ATP luminescence, 72 h; at 10 µM; stronger effect = lower value.
Assay [3] can be described thus: MRP1 drug-resistance reversers in H69AR cells – cell-based, doxorubicin co-treatment, pilot screen (AID 601;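 active means viability loss from added drug above about 55%, and viability with drug at most 40%, in both replicates, limit read from the data, passing the limit was not always enough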). To be noted: CellTiter-Glo, 72 h, at 10 µM; for differential viability (reversal): stronger effect = higher value.
The nature of assay [4]: yeast transport mutant growth inhibition pilot in 384-well plates, post-Golgi transport modulator project (AID 636). The settings on record: absorbance 615 nm, about 18 h, stronger effect = higher value.
The nature of assay [5]: growth suppression of yeast trafficking mutant, preliminary HTS, modulators of trafficking downstream of Golgi apparatus project, 1536-format plate, OD 615 nm (AID 637; in the data active means inhibition above about 30%). The settings on record: yeast transport mutant growth, absorbance 615 nm, 18 h; stronger effect = higher value.
Setting [6] is: H69AR cells + 2 uM doxorubicin, measured here: viability with 2 uM doxorubicin, stronger effect = lower value.
[7] abbreviates: H69AR cells, compound alone cytotoxicity.

For `CN1/C(=C\C(=O)Nc2cccnc2)c2ccccc2CC1(C)C`, the viability in assay [1] was 99.3% (inactive); in assay [2] it was 86.5% (inactive); in assay [3] (setting [6]) it was 90.6%; in assay [3] (setting [7]), 86.5%. Further, the differential viability (reversal) in assay [3] (H69AR cells + 2 uM doxorubicin) was -4.08% (inactive). The inhibition was -4.4% (inactive) in assay [4] and -0.95% (inactive) in assay [5].

Take `CC1(C)NC(=O)N(CN2C(=O)NC(C)(C)C2=O)C1=O`: the viability is 99.6% (inactive) in assay [1], 102% (inactive) in assay [2], 90.8% in assay [3] (setting [6]) and 102% in assay [3] (setting [7]). Besides, the differential viability (reversal) in assay [3] (H69AR cells + 2 uM doxorubicin) is 11.1% (inactive). Moreover, the results for the inhibition in assay [4] and in assay [5] were -3.33% (inactive) and -1.11% (inactive), respectively.

Turning to `CCOC(=O)C1C(=O)OC(C)(C)C1C(C)C(=O)c1ccc(OC)cc1` (stereo not given), the viability in assay [1] is 112% (inactive); in assay [2], 96% (inactive); in assay [3] (setting [6]) it was 92.7%; in assay [3] (setting [7]), 96%. In addition, the differential viability (reversal) in assay [3] (H69AR cells + 2 uM doxorubicin) is 3.24% (inactive). In addition, the inhibition is -0.39% (inactive) in assay [4] and 18.6% (inactive) in assay [5].

Consider `Cc1ccc(NC(=O)CSc2nnc(-c3ccccn3)n2C)cc1`, for which the viability in assay [1] was 115% (inactive); in assay [2] it was 91.5% (inactive); in assay [3] (setting [6]) it was 92.3%; in assay [3] (setting [7]), 91.5%. Moreover, the differential viability (reversal) in assay [3] (H69AR cells + 2 uM doxorubicin) is -0.845% (inactive). Also, the inhibition in assay [4] was -7.73% (inactive); in assay [5], -8.89% (inactive).

As to `O=C1C2ON(c3ccccc3)C(c3cccnc3)C2C(=O)N1c1ccccc1` (stereo not given), the viability in assay [1] was 104% (inactive); in assay [2] it was 89.8% (inactive); in assay [3] (setting [6]), 87.1%; in assay [3] (setting [7]), 89.8%. For the same molecule, the differential viability (reversal) in assay [3] (H69AR cells + 2 uM doxorubicin) was 2.77% (inactive). Also, the inhibition in assay [4] was -1.45% (inactive); in assay [5] it was -10.3% (inactive).

Turning to `COc1cc(NC(=O)c2cc(-n3cnnc3)ccc2Cl)cc(OC)c1`, the viability was 93.6% (inactive) in assay [1], 104% (inactive) in assay [2], 83.7% in assay [3] (setting [6]) and 104% in assay [3] (setting [7]). For the same molecule, the differential viability (reversal) in assay [3] (H69AR cells + 2 uM doxorubicin) was 19.9% (inactive). For the same molecule, the inhibition is 0% (inactive) in assay [4] and -1.11% (inactive) in assay [5].

Regarding `CCOc1cc(C)c(C(C)C)cc1S(=O)(=O)N1CCN(C)CC1`, the viability in assay [1] was 96.1% (inactive); in assay [2] it was 96.2% (inactive); in assay [3] (setting [6]) it was 93.2%; in assay [3] (setting [7]) it was 96.2%. In addition, the differential viability (reversal) in assay [3] (H69AR cells + 2 uM doxorubicin) is 2.99% (inactive). In addition, the inhibition in assay [4] is 1.84% (inactive); in assay [5], -5.71% (inactive).

In the case of `C=CCn1c(Cc2csc(N)n2)nnc1SCC(=O)OCC`, the viability in assay [1] was 103% (inactive); in assay [2], 91.9% (inactive); in assay [3] (setting [6]), 96.6%; in assay [3] (setting [7]), 91.9%. The differential viability (reversal) in assay [3] (H69AR cells + 2 uM doxorubicin) is -4.66% (inactive). Besides, the inhibition in assay [4] is -2.63% (inactive); in assay [5], -6.67% (inactive).

As to `Cc1ccc(NC(=O)COc2nc(C)cs2)cc1`, the viability in assay [1] was 97.5% (inactive); in assay [2], 91.5% (inactive); in assay [3] (setting [6]), 87.6%; in assay [3] (setting [7]) it was 91.5%. For the same molecule, the differential viability (reversal) in assay [3] (H69AR cells + 2 uM doxorubicin) is 3.88% (inactive). In addition, the inhibition in assay [4] is -3.64% (inactive); in assay [5] it was 2.7% (inactive).

Take `CCCS(=O)(=O)N1CCN(C(=O)CCC2CCCC2)CC1`: the viability in assay [1] was 101% (inactive); in assay [2], 85% (inactive); in assay [3] (setting [6]) it was 84.1%; in assay [3] (setting [7]) it was 85%. Besides, in assay [3] (H69AR cells + 2 uM doxorubicin), the differential viability (reversal) is 0.865% (inactive). The inhibition in assay [4] was -3.29% (inactive); in assay [5], -1.11% (inactive).

As for `COC(=O)Cn1c(=O)c2c(nc(Br)n2CC(=O)OC)n(C)c1=O`, the viability in assay [1] is 91.6% (inactive); in assay [2], 86.5% (inactive); in assay [3] (setting [6]), 79.7%; in assay [3] (setting [7]), 86.5%. For the same molecule, the differential viability (reversal) in assay [3] (H69AR cells + 2 uM doxorubicin) is 6.83% (inactive). Also, the inhibition in assay [4] is -4.53% (inactive); in assay [5], -0.79% (inactive).

As for `COC(=O)C1=C(CSCc2ccco2)NC(=O)NC1c1cc(C)ccc1C` (stereo not given), the viability in assay [1] was 98.4% (inactive); in assay [2] it was 82.5% (inactive); in assay [3] (setting [6]), 92%; in assay [3] (setting [7]) it was 82.5%. In assay [3] (H69AR cells + 2 uM doxorubicin), the differential viability (reversal) was -9.46% (inactive). Also, the inhibition in assay [4] was -1.47% (inactive); in assay [5], -1.43% (inactive).

Consider `CCC(C)(C)n1nnnc1C(c1ccccc1OC)N1CCSCC1` (stereo not given), for which the viability in assay [1] is 99.6% (inactive); in assay [2] it was 90% (inactive); in assay [3] (setting [6]), 82.3%; in assay [3] (setting [7]), 90%. Also, the differential viability (reversal) in assay [3] (H69AR cells + 2 uM doxorubicin) was 7.71% (inactive). Further, the results for the inhibition in assay [4] and in assay [5] were -0.78% (inactive) and -4.76% (inactive), respectively.

As for `CCCCCCn1c(CN2CCN(Cc3ccccc3)CC2)nc2c1c(=O)n(C)c(=O)n2C`, the viability in assay [1] was 86.6% (inactive); in assay [2] it was 70.9% (inactive); in assay [3] (setting [6]), 32.1%; in assay [3] (setting [7]) it was 70.9%. For the same molecule, the differential viability (reversal) in assay [3] (H69AR cells + 2 uM doxorubicin) was 38.8% (inactive). For the same molecule, the results for the inhibition in assay [4] and in assay [5] were -5.48% (inactive) and 4.55% (inactive), respectively.

As to `COc1ccc(-c2nc(C(N)=O)c3[nH]c(=O)n(-c4cccc(Cl)c4)c3n2)cc1OC`, the viability in assay [1] is 3.29% (active); in assay [2], 1.2% (active); in assay [3] (setting [6]), 2.13%; in assay [3] (setting [7]), 1.2%. Further, the differential viability (reversal) in assay [3] (H69AR cells + 2 uM doxorubicin) was -0.93% (inactive). In addition, the inhibition in assay [4] is 6.23% (inactive); in assay [5], -0.33% (inactive).

For `O=C(NCCN1CCCCC1)c1ccc(=O)oc1`, the viability in assay [1] is 101% (inactive); in assay [2], 99.2% (inactive); in assay [3] (setting [6]), 89.6%; in assay [3] (setting [7]), 99.2%. Moreover, the differential viability (reversal) in assay [3] (H69AR cells + 2 uM doxorubicin) is 9.61% (inactive). The inhibition in assay [4] was -8.03% (inactive); in assay [5], -2.22% (inactive).

With `Cc1ccc2c(COn3nnc4ccc(S(=O)(=O)N(C)C)cc43)cc(=O)oc2c1C`, the viability in assay [1] was 79.5% (inactive); in assay [2], 72.1% (inactive); in assay [3] (setting [6]) it was 75.6%; in assay [3] (setting [7]), 72.1%. The differential viability (reversal) in assay [3] (H69AR cells + 2 uM doxorubicin) was -3.53% (inactive). Further, the inhibition in assay [4] was -1.04% (inactive); in assay [5], 2.7% (inactive).

Consider `Cc1ccccc1NS(=O)(=O)c1ccc(NC(=O)c2ccco2)cc1`, for which the viability in assay [1] is 90% (inactive); in assay [2], 89.2% (inactive); in assay [3] (setting [6]) it was 89.7%; in assay [3] (setting [7]), 89.2%. Also, the differential viability (reversal) in assay [3] (H69AR cells + 2 uM doxorubicin) is -0.49% (inactive). Further, the inhibition was -2.34% (inactive) in assay [4] and -2.38% (inactive) in assay [5].

`CCOc1ccccc1C(=O)NCc1ccc2c(c1)OCO2`: the viability was 88.2% (inactive) in assay [1], 67.4% (inactive) in assay [2], 88.1% in assay [3] (setting [6]) and 67.4% in assay [3] (setting [7]). For the same molecule, in assay [3] (H69AR cells + 2 uM doxorubicin), the differential viability (reversal) was -20.6% (inactive). Besides, the results for the inhibition in assay [4] and in assay [5] were -7.73% (inactive) and 3.02% (inactive), respectively.

In the case of `CCOC(=O)C1=C(CC)Nc2ccccc2N=C1NC(=O)Nc1ccccc1OC`, the viability in assay [1] is 50.5% (inactive); in assay [2], 74% (inactive); in assay [3] (setting [6]) it was 74.5%; in assay [3] (setting [7]) it was 74%. Moreover, the differential viability (reversal) in assay [3] (H69AR cells + 2 uM doxorubicin) was -0.52% (inactive). Further, the figures for the inhibition in assay [4] and in assay [5] were 0.52% (inactive) and 1.11% (inactive), respectively.

As a reminder, the viability is a read-out of living cells in per cent, often relative to untreated cells. What is called inhibition is the relative decrease from the control value, in per cent.
